From PubChem BioAssay
An excerpt weighted towards active compounds, which were near 1.5% of everything screened.
PG9 binder: binds the HIV-1 gp120 antibody PG9; inhibition, % at 6.7 µM; AID 624416; 360,000 tested, 0.43% active; TR-FRET gp120-PG9 antibody binding; in the data active = inhibition above about 8.5%
NR2E3 ag-1: NR2E3 (human) agonism; inhibition of corepressor binding, % at 4.78 µM; 320,000 tested, 0.12% active; AID 2300; GST-NR2E3/biotin-RetCOR TR-FRET, 1536-well;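 active = percent inhibition above the cutoff of mean plus 3 SD of all tested compounds, set per screening campaign, cut at about 20% in these data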;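 also: 0% = DMSO wells and 100% = biotin wells as full block of FRET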
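Material: NR2E3–RetCOR corepressor complex / Incubation: Compound–protein incubation for 5 h at 4 °C / Dosing: compound at 4.8 µM, single dose / Detection: time-resolved FRET / Benchmarks: high control biotin, low control 0.6% DMSO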
Rev-erbA mod: modulators of human Rev-erb alpha DNA binding | P20393 | Rev-erbα–FITC-DNA binding, fluorescence polarization, 90 min | activity, % at 10 µM | 370,000 tested, 0.79% active | AID 1259318;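 active = activity above about 14%, limit read from the data; passing the limit was not always enough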;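 also: 0% = DMSO wells with 35 nM protein and 100% = DMSO wells with 750 nM protein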
Target sequence (P20393 whole entry, looked up): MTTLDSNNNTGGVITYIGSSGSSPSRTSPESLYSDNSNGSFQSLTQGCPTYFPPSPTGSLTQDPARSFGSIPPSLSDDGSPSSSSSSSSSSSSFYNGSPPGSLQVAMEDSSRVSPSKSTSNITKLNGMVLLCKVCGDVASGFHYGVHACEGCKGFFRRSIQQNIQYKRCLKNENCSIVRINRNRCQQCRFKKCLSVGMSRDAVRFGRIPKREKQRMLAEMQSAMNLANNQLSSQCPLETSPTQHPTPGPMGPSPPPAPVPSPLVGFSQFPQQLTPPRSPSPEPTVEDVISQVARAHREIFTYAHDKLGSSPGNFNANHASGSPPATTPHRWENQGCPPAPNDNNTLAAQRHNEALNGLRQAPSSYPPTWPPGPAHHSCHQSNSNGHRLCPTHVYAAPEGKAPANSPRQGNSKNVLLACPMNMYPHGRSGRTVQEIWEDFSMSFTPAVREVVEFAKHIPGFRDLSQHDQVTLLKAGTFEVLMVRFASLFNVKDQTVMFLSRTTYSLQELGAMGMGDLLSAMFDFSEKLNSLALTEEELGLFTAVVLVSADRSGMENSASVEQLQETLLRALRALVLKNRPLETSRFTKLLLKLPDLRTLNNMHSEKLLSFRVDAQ
NR2E3 ag-2: agonists of human NR2E3 nuclear receptor; Q9Y5X4; CHO-S Gal4-NCOR/VP16-NR2E3 two-hybrid, luciferase; inhibition of corepressor binding, % at 3.98 µM; 360,000 tested, 0.35% active; AID 602229;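 active = inhibition above the mean of all tested compounds plus 3 SD, cut at about 70% in these data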;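 also: 0% = DMSO with NR2E3 transfected cells and 100% = cells lacking NR2E3 construct; higher means lower luciferase signal from less NR2E3 corepressor binding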
Rev-erbA confirm: Rev-erb alpha (human) modulation, hit confirmation; shares compounds with Rev-erbA mod; activation, % at 25 µM; 3,000 tested, 61% active; Rev-erb alpha FITC-DNA binding, fluorescence polarization, 90 min;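 active = activation at or above a set limit, or at least 3 SD above the negative control mean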;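 also: 0% = 35 nM protein with DMSO and 100% = 750 nM protein high control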
RORg counter: affects RORgamma DNA binding in a Rev-erb alpha counter-screen. shares compounds with Rev-erbA mod. purified RORgamma protein-FITC-DNA binding, fluorescence polarization. IC50, µM. 910 tested, 8% active;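 active = Compounds whose fitted half-maximal concentration for disrupting protein-DNA binding is below 10 micromolar; the record names Rev-erb in its text, so the target is in doubt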
Starred values were filed as active, the others as inactive; ! = not confirmed by another sample.

Screening O=C1CCC[C@H]2C[C@H](NCc3cccc(I)c3)CC[C@]23CCCN13 returned Rev-erbA mod -7.
Screening COc1ccc2c(-c3ccccc3)cc(=S)[nH]c2c1 returned PG9 binder 1, NR2E3 ag-1 3, Rev-erbA mod -1 and NR2E3 ag-2 -18.
Cc1nc(SCC(=O)O)c2oc3ccccc3c2n1 was read as PG9 binder 0, NR2E3 ag-1 -1, Rev-erbA mod 4 and NR2E3 ag-2 -6.
For O=C(Nc1ccc(Br)cc1F)c1ccc2nsnc2c1 the results were PG9 binder 1, NR2E3 ag-1 -2, Rev-erbA mod 31*, NR2E3 ag-2 -24 and Rev-erbA confirm 22*.
Screening NS(=O)(=O)c1ccc(CCNC(=O)c2ccc(Cl)s2)cc1 returned PG9 binder 2, NR2E3 ag-1 -2, Rev-erbA mod 3 and NR2E3 ag-2 -10.
For CCCNC(=O)c1cc(-c2ccccc2)c(N2CCCCC2)s1 the results were PG9 binder 3, NR2E3 ag-1 3, Rev-erbA mod 93*, NR2E3 ag-2 -22 and Rev-erbA confirm 27*.
Screening CCOc1ccc(NC(=O)CCSc2ccc3ccccc3n2)cc1 returned PG9 binder -1, NR2E3 ag-1 3, Rev-erbA mod 82*, NR2E3 ag-2 -14, Rev-erbA confirm 46* and RORg counter >40.
COc1cc(/C=N/NC(=O)c2c(C)nc3ccc(Cl)cn23)cc(OC)c1OC was read as PG9 binder 1, Rev-erbA mod 50*, NR2E3 ag-2 -7, Rev-erbA confirm 47* and RORg counter >40.
Screening O=C(Nc1cccnc1Cl)c1cc(-c2cccc(O)c2)on1 returned PG9 binder -1, NR2E3 ag-1 -17, Rev-erbA mod -19 and NR2E3 ag-2 -4.
Screening Cc1ccc(S(=O)(=O)N2CCN(c3ncnc4scc(-c5ccc(F)cc5)c34)CC2)cc1 returned PG9 binder -1, NR2E3 ag-1 -5, Rev-erbA mod 24*, NR2E3 ag-2 -28 and Rev-erbA confirm 6.
For C=CCSc1nc(N)c(C(=O)Nc2ccccc2OC)cc1C(=O)Nc1ccccc1 the results were PG9 binder 3, NR2E3 ag-1 -3, Rev-erbA mod 20*, NR2E3 ag-2 3 and Rev-erbA confirm 15.
`CCOC(=O)c1sc(NC(=O)c2ccc(S(=O)(=O)N(CC)CC)cc2)nc1C` gave PG9 binder 0, NR2E3 ag-1 0, Rev-erbA mod 152*, NR2E3 ag-2 -3, Rev-erbA confirm 94* and RORg counter >40.
For Cc1cc(Br)cc2c(C(=O)NCC3CCCO3)cc(-c3ccccc3)nc12 (stereo not given) the results were PG9 binder 3, NR2E3 ag-1 4, Rev-erbA mod 8 and NR2E3 ag-2 -21.
Fc1ccccc1Oc1nc(-c2ccncc2)nc2ccccc12 was read as PG9 binder 0, NR2E3 ag-1 0, Rev-erbA mod 33*, NR2E3 ag-2 -6 and Rev-erbA confirm 15.
CCOC(=O)C1=NOC(C(=O)NC2CCCC2)(C(=O)c2ccc(OC)cc2)C1 (stereo not given) was read as Rev-erbA mod -3.
`Cc1nc2ccccc2c2oc(C(=O)NCc3ccccn3)cc12` gave PG9 binder 1, NR2E3 ag-1 3, Rev-erbA mod -6 and NR2E3 ag-2 -15.
O=C(C1CCN(c2ncnc3c2sc2cccc(F)c23)CC1)N1CCN(C(=O)C2CCCO2)CC1 (stereo not given) was read as Rev-erbA mod -5.
Screening Cc1cc(NC(=O)c2ccc(S(=O)(=O)N3CCCC3)cc2)nc2c1c(=O)oc1ccccc12 returned PG9 binder -1, Rev-erbA mod 36*, NR2E3 ag-2 -25 and Rev-erbA confirm 8.
For Cc1ccc2c(c1)sc(=NC(=O)c1cccs1)n2C the results were PG9 binder 0, NR2E3 ag-1 0, Rev-erbA mod 43*, NR2E3 ag-2 -76 and Rev-erbA confirm 10.
For Cc1cc(C)c(C#N)c(SCC(=O)N2CCCCC2)n1 the results were PG9 binder 0, NR2E3 ag-1 1, Rev-erbA mod -1 and NR2E3 ag-2 -24.
For CCOC(=O)/C(C#N)=C/Nc1ccsc1C(=O)OC the results were PG9 binder 1, NR2E3 ag-1 -4, Rev-erbA mod 22*, NR2E3 ag-2 12 and Rev-erbA confirm 11.
Screening CC(=O)C1=C(C)N(Cc2ccc(Cl)cc2)C(=S)NC1c1ccccc1 (stereo not given) returned PG9 binder -1 and Rev-erbA mod 0.
CC(C)c1nc2sc3c(=O)[nH]cnc3c2c2c1CCCC2 was read as PG9 binder 0, NR2E3 ag-1 0, Rev-erbA mod 25*, NR2E3 ag-2 -24 and Rev-erbA confirm 0.
`Clc1ccc(-c2nc3ccc(Br)cn3c2Cc2ccccc2)cc1` gave PG9 binder 7, Rev-erbA mod 23*, NR2E3 ag-2 -5 and Rev-erbA confirm 20*.
Brc1nc(-c2ccccc2)nc(-c2ccccc2)c1Br was read as PG9 binder 0, NR2E3 ag-1 5, Rev-erbA mod 65*, NR2E3 ag-2 -24, Rev-erbA confirm 685* and RORg counter inactive.
COc1cc(OC)cc(C(=O)Nc2nc3ccc(S(C)(=O)=O)cc3s2)c1 was read as PG9 binder 2, NR2E3 ag-1 0, Rev-erbA mod 33*, NR2E3 ag-2 -52 and Rev-erbA confirm 21*.
Screening CCN(CC)C(=O)CSc1nc2cc3c(cc2c(=O)n1Cc1ccc(OC)cc1)OCO3 returned PG9 binder 0, NR2E3 ag-1 4, Rev-erbA mod 31*, NR2E3 ag-2 -12, Rev-erbA confirm 38* and RORg counter inactive.
Screening O=C(NC1CCCCN(Cc2cccc(Cl)c2)C1=O)c1cccc(C(F)(F)F)c1 (stereo not given) returned Rev-erbA mod 4.
Screening COCCN=C1S/C(=C\c2cc(C)n(-c3ccc(F)cc3F)c2C)C(=O)N1C returned Rev-erbA mod 5.
For CC(=O)Nc1ccc(NC(=O)CSc2nc3ccccc3nc2N2CCC(C)CC2)cc1 the results were PG9 binder -2, NR2E3 ag-1 -2, Rev-erbA mod 45*, NR2E3 ag-2 -38 and Rev-erbA confirm 21*.
Screening CCc1nnc(NS(=O)(=O)c2ccc(NS(=O)(=O)c3ccccc3[N+](=O)[O-])cc2)s1 returned PG9 binder -2, NR2E3 ag-1 2, Rev-erbA mod -1 and NR2E3 ag-2 6.
CCOc1cc2[nH]c(=S)n(C3CCN(Cc4ccccc4)CC3)c(=O)c2cc1OCC was read as PG9 binder 1, NR2E3 ag-1 2, Rev-erbA mod 10 and NR2E3 ag-2 -12.
`Cc1ccc(C(=O)CSc2nc3ccccc3c(=O)n2-c2ccccc2)s1` gave PG9 binder 29*, NR2E3 ag-1 -3, Rev-erbA mod 49*, NR2E3 ag-2 -12, Rev-erbA confirm 35* and RORg counter >40.
